Values after ≈ are worked out from the molar mass of the structure shown.
What was measured:
Aspergillus versicolor [1] = experiment: Antifungal activity against Aspergillus versicolor ATCC 11730 after 72 hrs by serial dilution method; assay type: functional; conditions: ATCC 11730, 72 h
How it was run: (§1)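 Fungi were kept on malt agar at 4 °C and sub-cultured monthly. Spores were washed off the agar with sterile 0.85% saline containing 0.1% Tween 80 (v/v). Modified microdilution in 96-well plates. MIC is the lowest concentration with no visible growth under the binocular microscope. Inoculum checked on malt agar for contamination and validity.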

Penicillium ochrochloron [2] = experiment: Antifungal activity against Penicillium ochrochloron ATCC 9112 after 72 hrs by serial dilution method; assay type: functional; conditions: ATCC 9112, 72 h; how it was run: as §1
Pseudomonas aeruginosa [3] = experiment: Antibacterial activity against Pseudomonas aeruginosa ATCC 27853 after 24 hrs; assay type: functional; conditions: ATCC 27853, 24 h
How it was run: (§2)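 Broth microdilution MIC in 96-well plates. Compounds in LB broth with bacterial inoculum of 1.0 × 10^4 cfu per well, from suspensions adjusted with sterile saline to 1.0 × 10⁵ CFU/ml. Incubated 24 h at […] as printed. MIC taken as the lowest concentration with no visible growth under the binocular microscope. OD at 655 nm also read against blank. Streptomycin and ampicillin as positive controls. Duplicate, repeated three times.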

Staphylococcus aureus [4] = experiment: Antibacterial activity against Staphylococcus aureus ATCC 6538 after 24 hrs; assay type: functional; conditions: ATCC 6538, 24 h; how it was run: as §2
Aspergillus flavus [5] = experiment: Antifungal activity against Aspergillus flavus ATCC 9643 after 72 hrs by serial dilution method; assay type: functional; conditions: ATCC 9643, 72 h; how it was run: as §1
Aspergillus flavus [6] = experiment: Antifungal activity against Aspergillus flavus ATCC 9643 after 72 hrs by serial sub-cultivation method; assay type: functional; conditions: ATCC 9643, 72 h
How it was run: (§3)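 MFC was found by serial sub-cultivation of 2 µl into plates holding 100 µl broth per well, then incubation 72 h at 28 °C. MFC is the lowest concentration with no visible growth, taken as 99.5% killing of the original inoculum. Spore inocula came from malt agar cultures washed with 0.85% saline and 0.1% Tween 80.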

Salmonella typhimurium [7] = experiment: Antibacterial activity against Salmonella Typhimurium ATCC 13311 after 24 hrs; assay type: functional, Salmonella enterica subsp. enterica serovar Typhimurium; conditions: Salmonella enterica, ATCC 13311, 24 h; how it was run: as §2
Aspergillus fumigatus [8] = experiment: Antifungal activity against Aspergillus fumigatus plant isolate after 72 hrs by serial dilution method
Escherichia coli [9] = experiment: Antibacterial activity against Escherichia coli ATCC 35210 after 72 hrs by serial sub-cultivation method; assay type: functional; conditions: ATCC 35210, 72 h
How it was run: (§4)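 MBC was found by serial sub-cultivation of 2 µl from the MIC wells into plates holding 100 µl broth per well, then incubation for 72 h. MBC is the lowest concentration with no visible growth, i.e. 99.5% killing of the original inoculum. Bacterial inoculum was 1.0 × 10^4 cfu per well in LB broth. Duplicate, repeated three times.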

Micrococcus flavus [10] = experiment: Antibacterial activity against Micrococcus flavus ATCC 10240 after 24 hrs; assay type: functional; conditions: ATCC 10240, 24 h; how it was run: as §2
Penicillium ochrochloron [11] = experiment: Antifungal activity against Penicillium ochrochloron ATCC 9112 after 72 hrs by serial sub-cultivation method; assay type: functional; conditions: ATCC 9112, 72 h; how it was run: as §3
Listeria monocytogenes [12] = experiment: Antibacterial activity against Listeria monocytogenes NCTC 7973 after 72 hrs by serial sub-cultivation method; assay type: functional; conditions: NCTC 7973, 72 h; how it was run: as §4
Escherichia coli [13] = experiment: Antibacterial activity against Escherichia coli ATCC 35210 after 24 hrs; assay type: functional; conditions: ATCC 35210, 24 h; how it was run: as §2
Fulvia fulva [14] = experiment: Antifungal activity against Fulvia fulva TK 5318 after 72 hrs by serial sub-cultivation method; assay type: functional; conditions: TK 5318, 72 h; how it was run: as §3
Proteus mirabilis [15] = experiment: Antibacterial activity against Proteus mirabilis after 24 hrs; assay type: functional; how it was run: as §2
Aspergillus fumigatus [16] = experiment: Antifungal activity against Aspergillus fumigatus plant isolate after 72 hrs by serial sub-cultivation method
Trichoderma viride [17] = experiment: Antifungal activity against Trichoderma viride IAM 5061 after 72 hrs by serial sub-cultivation method; assay type: functional; conditions: IAM 5061, 72 h; how it was run: as §3
Salmonella typhimurium [18] = experiment: Antibacterial activity against Salmonella Typhimurium ATCC 13311 after 72 hrs by serial sub-cultivation method; assay type: functional, Salmonella enterica subsp. enterica serovar Typhimurium; conditions: Salmonella enterica, ATCC 13311, 72 h; how it was run: as §4
Aspergillus niger [19] = experiment: Antifungal activity against Aspergillus niger ATCC 6275 after 72 hrs by serial dilution method; assay type: functional; conditions: ATCC 6275, 72 h; how it was run: as §1
Aspergillus versicolor [20] = experiment: Antifungal activity against Aspergillus versicolor ATCC 11730 after 72 hrs by serial sub-cultivation method; assay type: functional; conditions: ATCC 11730, 72 h; how it was run: as §3
Bacillus cereus [21] = experiment: Antibacterial activity against Bacillus cereus clinical isolate after 24 hrs; assay type: functional; how it was run: as §2
Pseudomonas aeruginosa [22] = experiment: Antibacterial activity against Pseudomonas aeruginosa ATCC 27853 after 72 hrs by serial sub-cultivation method; assay type: functional; conditions: ATCC 27853, 72 h; how it was run: as §4
Staphylococcus aureus [23] = experiment: Antibacterial activity against Staphylococcus aureus ATCC 6538 after 72 hrs by serial sub-cultivation method; assay type: functional; conditions: ATCC 6538, 72 h; how it was run: as §4
Fulvia fulva [24] = experiment: Antifungal activity against Fulvia fulva TK 5318 after 72 hrs by serial dilution method; assay type: functional; conditions: TK 5318, 72 h; how it was run: as §1
Bacillus cereus [25] = experiment: Antibacterial activity against Bacillus cereus clinical isolate after 72 hrs by serial sub-cultivation method; assay type: functional; how it was run: as §4
Proteus mirabilis [26] = experiment: Antibacterial activity against Proteus mirabilis after 72 hrs by serial sub-cultivation method; assay type: functional; how it was run: as §4
Talaromyces funiculosus [27] = experiment: Antifungal activity against Penicillium funiculosum ATCC 36839 after 72 hrs by serial sub-cultivation method; assay type: functional; conditions: ATCC 36839, 72 h; how it was run: as §3
Aspergillus niger [28] = experiment: Antifungal activity against Aspergillus niger ATCC 6275 after 72 hrs by serial sub-cultivation method; assay type: functional; conditions: ATCC 6275, 72 h; how it was run: as §3
Listeria monocytogenes [29] = experiment: Antibacterial activity against Listeria monocytogenes NCTC 7973 after 24 hrs; assay type: functional; conditions: NCTC 7973, 24 h; how it was run: as §2
Talaromyces funiculosus [30] = experiment: Antifungal activity against Penicillium funiculosum ATCC 36839 after 72 hrs by serial dilution method; assay type: functional; conditions: ATCC 36839, 72 h; how it was run: as §1
Trichoderma viride [31] = experiment: Antifungal activity against Trichoderma viride IAM 5061 after 72 hrs by serial dilution method; assay type: functional; conditions: IAM 5061, 72 h; how it was run: as §1
Micrococcus flavus [32] = experiment: Antibacterial activity against Micrococcus flavus ATCC 10240 after 72 hrs by serial sub-cultivation method; assay type: functional; conditions: ATCC 10240, 72 h; how it was run: as §4

Compound | MIC (Aspergillus versicolor [1]) [µM] | MIC (Penicillium ochrochloron [2]) [µM] | MIC (Pseudomonas aeruginosa [3]) [µM] | MIC (Staphylococcus aureus [4]) [µM] | MIC (Aspergillus flavus [5]) [µM] | MFC (Aspergillus flavus [6]) [µM] | MIC (Salmonella typhimurium [7]) [µM] | MIC (Aspergillus fumigatus [8]) [µM] | MBC (Escherichia coli [9]) [µM] | MIC (Micrococcus flavus [10]) [µM] | MFC (Penicillium ochrochloron [11]) [µM] | MBC (Listeria monocytogenes [12]) [µM] | MIC (Escherichia coli [13]) [µM] | MFC (Fulvia fulva [14]) [µM] | MIC (Proteus mirabilis [15]) [µM] | MFC (Aspergillus fumigatus [16]) [µM] | MFC (Trichoderma viride [17]) [µM] | MBC (Salmonella typhimurium [18]) [µM] | MIC (Aspergillus niger [19]) [µM] | MFC (Aspergillus versicolor [20]) [µM] | also measured
O=C1N/C(=N/c2nc(C34CC5CC(CC(C5)C3)C4)cs2)S/C1=C\c1ccccc1Cl | 16.4 (≈ 7.48 µg/mL) | 11 (≈ 5.02 µg/mL) | 21.9 (≈ 9.99 µg/mL) | 21.9 (≈ 9.99 µg/mL) | 11 (≈ 5.02 µg/mL) | 21.9 (≈ 9.99 µg/mL) | 21.9 (≈ 9.99 µg/mL) | 16.4 (≈ 7.48 µg/mL) | 43.8 (≈ 20 µg/mL) | 16.4 (≈ 7.48 µg/mL) | 21.9 (≈ 9.99 µg/mL) | 43.8 (≈ 20 µg/mL) | 21.9 (≈ 9.99 µg/mL) | 16.4 (≈ 7.48 µg/mL) | 43.8 (≈ 20 µg/mL) | 21.9 (≈ 9.99 µg/mL) | 21.9 (≈ 9.99 µg/mL) | 43.8 (≈ 20 µg/mL) | 11 (≈ 5.02 µg/mL) | 21.9 (≈ 9.99 µg/mL) | MIC (Bacillus cereus [21]): 21.9 µM (≈ 9.99 µg/mL); MBC (Pseudomonas aeruginosa [22]): 43.8 µM (≈ 20 µg/mL); MBC (Staphylococcus aureus [23]): 43.8 µM (≈ 20 µg/mL); MIC (Fulvia fulva [24]): 11 µM (≈ 5.02 µg/mL); MBC (Bacillus cereus [25]): 43.8 µM (≈ 20 µg/mL); MBC (Proteus mirabilis [26]): 63.7 µM (≈ 29 µg/mL); MFC (Talaromyces funiculosus [27]): 32.3 µM (≈ 14.7 µg/mL); MFC (Aspergillus niger [28]): 21.9 µM (≈ 9.99 µg/mL); MIC (Listeria monocytogenes [29]): 21.9 µM (≈ 9.99 µg/mL); MIC (Talaromyces funiculosus [30]): 21.9 µM (≈ 9.99 µg/mL); MIC (Trichoderma viride [31]): 11 µM (≈ 5.02 µg/mL); MBC (Micrococcus flavus [32]): 23.8 µM (≈ 10.9 µg/mL)
O=C1N/C(=N/c2nc(C34CC5CC(CC(C5)C3)C4)cs2)S/C1=C\c1ccc(Cl)cc1 | 16.4 (≈ 7.48 µg/mL) | 16.4 (≈ 7.48 µg/mL) | 21.9 (≈ 9.99 µg/mL) | 21.9 (≈ 9.99 µg/mL) | 11 (≈ 5.02 µg/mL) | 21.9 (≈ 9.99 µg/mL) | 21.9 (≈ 9.99 µg/mL) | 11 (≈ 5.02 µg/mL) | 43.8 (≈ 20 µg/mL) | 11 (≈ 5.02 µg/mL) | 21.9 (≈ 9.99 µg/mL) | 43.8 (≈ 20 µg/mL) | 21.9 (≈ 9.99 µg/mL) | 16.4 (≈ 7.48 µg/mL) | 43.8 (≈ 20 µg/mL) | 21.9 (≈ 9.99 µg/mL) | 16.4 (≈ 7.48 µg/mL) | 43.8 (≈ 20 µg/mL) | 11 (≈ 5.02 µg/mL) | 21.9 (≈ 9.99 µg/mL) | MIC (Bacillus cereus [21]): 16.4 µM (≈ 7.48 µg/mL); MBC (Pseudomonas aeruginosa [22]): 43.8 µM (≈ 20 µg/mL); MBC (Staphylococcus aureus [23]): 43.8 µM (≈ 20 µg/mL); MIC (Fulvia fulva [24]): 11 µM (≈ 5.02 µg/mL); MBC (Bacillus cereus [25]): 21.9 µM (≈ 9.99 µg/mL); MBC (Proteus mirabilis [26]): 65.7 µM (≈ 30 µg/mL); MFC (Talaromyces funiculosus [27]): 21.9 µM (≈ 9.99 µg/mL); MFC (Aspergillus niger [28]): 21.9 µM (≈ 9.99 µg/mL); MIC (Listeria monocytogenes [29]): 21.9 µM (≈ 9.99 µg/mL); MIC (Talaromyces funiculosus [30]): 11 µM (≈ 5.02 µg/mL); MIC (Trichoderma viride [31]): 11 µM (≈ 5.02 µg/mL); MBC (Micrococcus flavus [32]): 21.9 µM (≈ 9.99 µg/mL)
O=C1N/C(=N/c2nc(C34CC5CC(CC(C5)C3)C4)cs2)S/C1=C\c1cccc(Cl)c1 | 11 (≈ 5.02 µg/mL) | 5.5 (≈ 2.51 µg/mL) | 21.9 (≈ 9.99 µg/mL) | 16.4 (≈ 7.48 µg/mL) | 16.4 (≈ 7.48 µg/mL) | 21.9 (≈ 9.99 µg/mL) | 21.9 (≈ 9.99 µg/mL) | 11 (≈ 5.02 µg/mL) | 43.8 (≈ 20 µg/mL) | 11 (≈ 5.02 µg/mL) | 11 (≈ 5.02 µg/mL) | 43.8 (≈ 20 µg/mL) | 21.9 (≈ 9.99 µg/mL) | 21.9 (≈ 9.99 µg/mL) | 43.8 (≈ 20 µg/mL) | 21.9 (≈ 9.99 µg/mL) | 21.9 (≈ 9.99 µg/mL) | 43.8 (≈ 20 µg/mL) | 11 (≈ 5.02 µg/mL) | 21.9 (≈ 9.99 µg/mL) | MIC (Bacillus cereus [21]): 16.4 µM (≈ 7.48 µg/mL); MBC (Pseudomonas aeruginosa [22]): 43.8 µM (≈ 20 µg/mL); MBC (Staphylococcus aureus [23]): 43.8 µM (≈ 20 µg/mL); MIC (Fulvia fulva [24]): 16.4 µM (≈ 7.48 µg/mL); MBC (Bacillus cereus [25]): 21.9 µM (≈ 9.99 µg/mL); MBC (Proteus mirabilis [26]): 65.7 µM (≈ 30 µg/mL); MFC (Talaromyces funiculosus [27]): 21.9 µM (≈ 9.99 µg/mL); MFC (Aspergillus niger [28]): 21.9 µM (≈ 9.99 µg/mL); MIC (Listeria monocytogenes [29]): 21.9 µM (≈ 9.99 µg/mL); MIC (Talaromyces funiculosus [30]): 21.9 µM (≈ 9.99 µg/mL); MIC (Trichoderma viride [31]): 11 µM (≈ 5.02 µg/mL); MBC (Micrococcus flavus [32]): 21.9 µM (≈ 9.99 µg/mL)
